# Active and inactive are the calls of the source. The rule behind the calls is not given here.
# Key:
# THP-1 [1] = experiment: Immunostimulatory activity in human THP-1 cells assessed as increase in ICAM-1 expression level at 20 uM incubated for 21 hrs by flow cytometry analysis; type: functional, cell-based
# Procedure, shortened: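 THP-1 monocytes in RPMI-1640 with 10% heat-inactivated FBS and 1% antibiotic/antimycotic, 5% CO2, 37 °C. 0.5×10^6 cells/well pre-cultured 24 h, then exposed to 20 µM peptide for 21 h. Cells centrifuged, PBS-washed, resuspended in PBS/0.1% BSA, stained with PE anti-CD54 antibody; flow cytometry read-out of ICAM-1.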
# THP-1 [2] = experiment: Immunostimulatory activity in human THP-1 cells assessed as increase in LPS-induced ICAM-1 expression at 20 uM preincubated for 1 hr followed by LPS stimulation for 20 hrs by flow cytometry analysis; type: functional, cell-based; conditions: time 21.0 hrs
# Procedure, shortened: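 Undifferentiated THP-1 monocytes (0.5×10^6/well, pre-cultured 24 h) pretreated 1 h with peptide (range 0.1–32 µM), then LPS 0.1 µg/mL added for 20 h. Cells pelleted, PBS-washed, resuspended in PBS with 0.1% BSA; ICAM-1 measured by flow cytometry.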
# THP-1 [3] = experiment: Immunostimulatory activity in human THP-1 macrophage assessed as increase in LPS-induced ICAM-1 expression by measuring mean fluorescence intensity at 20 uM preincubated for 1 hr followed by LPS stimulation for 20 hrs by flow cytometry analysis (reference value: 602.95); type: functional; conditions: time 21 hrs
# THP-1 [4] = experiment: Immunostimulatory activity in human THP-1 macrophage assessed as increase in TNF-alpha production at 15 uM incubated for 24 hrs by ELISA; type: functional
# Procedure, shortened: (§1)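 THP-1 monocytes (0.5×10^6) differentiated 48 h with PMA 20 ng/mL, PBS-washed, held 3 h in serum-free medium, then stimulated 24 h with peptide at 1, 15 or 30 µM. TNF-α in culture supernatants (stored −80 °C) measured by ELISA at 450 nm with 540 nm correction against a 2nd-order polynomial standard curve; mean of two experiments ± SEM; one-way ANOVA.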
# THP-1 [5] = experiment: Immunostimulatory activity in human THP-1 macrophage assessed as increase in TNF-alpha production at 30 uM incubated for 24 hrs by ELISA; type: functional, cell-based; procedure, shortened: as §1
Structure (SMILES),Activity (THP-1 [1]),Activity (THP-1 [2]),Flu intensity (THP-1 [3]),Activity (THP-1 [4]) [pg/mL],Activity (THP-1 [5])
CCCCCCNC(=O)CC[C@@H](NC(=O)[C@H](C)NC(=O)COc1cccc(N(CCCO)C(=O)CCC)c1)C(N)=O,inactive,Active,905.38,3105,inactive
CCCCCCNC(=O)CC[C@@H](NC(=O)[C@H](C)NC(=O)COc1cccc(NCCCO)c1)C(N)=O,inactive,Active,–,3622,inactive
CCCCCCNC(=O)CC[C@@H](NC(=O)[C@H](C)NC(=O)COc1cccc(N(CCCO)CCCO)c1)C(N)=O,inactive,Active,–,3306,inactive
CCCCOC(=O)[C@@H](CCC(N)=O)NC(=O)[C@H](C)NC(=O)[C@@H](C)O[C@H]1[C@H](O)[C@@H](CO)O[C@H](O)[C@@H]1NC(C)=O,inactive,–,1436.05,2694,–
CCCCCCNC(=O)CC[C@@H](NC(=O)[C@H](C)NC(=O)COc1cccc(N(CCO)C(C)=O)c1)C(N)=O,inactive,Active,–,3342,inactive
CCCCCCNC(=O)CC[C@@H](NC(=O)[C@H](C)NC(=O)COc1cccc(N(CCO)CCO)c1)C(N)=O,inactive,Active,–,3111,inactive
CCCCCCNC(=O)CC[C@@H](NC(=O)[C@H](C)NC(=O)COc1cccc(N(CCO)C(=O)CCC)c1)C(N)=O,inactive,Active,–,2806,inactive
CCCCCCNC(=O)CC[C@@H](NC(=O)[C@H](C)NC(=O)COc1cccc(NCCO)c1)C(N)=O,inactive,Active,–,3226,inactive
CCCCCCNC(=O)CC[C@@H](NC(=O)[C@H](C)NC(=O)COc1cccc(N(CCCO)C(C)=O)c1)C(N)=O,inactive,Active,–,2902,inactive

# From ChEMBL document CHEMBL4732048, “Amphiphilic desmuramyl peptides for the rational design of new vaccine adjuvants: Synthesis, in vitro modulation of inflammatory response and molecular docking studies” (2021)
